E-sel inducer = E-selectin induction on HUVECs. HUVEC E-selectin immunofluorescence imaging; normalized: neutral wells 0, TNF-alpha wells 100. activation, % at 7.58 µM. 260,000 tested, 0.37% active. AID 686992;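 active means mean E-selectin-positive cell signal at least 10% of the positive control, reached in at least 60% of replicates, without over 20% cell loss; inconclusive means no rule given, readout overlaps actives, possibly toxicity-flagged; inactive means the rest, including those meeting only one limit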
Target sequence (P16581 whole entry, looked up): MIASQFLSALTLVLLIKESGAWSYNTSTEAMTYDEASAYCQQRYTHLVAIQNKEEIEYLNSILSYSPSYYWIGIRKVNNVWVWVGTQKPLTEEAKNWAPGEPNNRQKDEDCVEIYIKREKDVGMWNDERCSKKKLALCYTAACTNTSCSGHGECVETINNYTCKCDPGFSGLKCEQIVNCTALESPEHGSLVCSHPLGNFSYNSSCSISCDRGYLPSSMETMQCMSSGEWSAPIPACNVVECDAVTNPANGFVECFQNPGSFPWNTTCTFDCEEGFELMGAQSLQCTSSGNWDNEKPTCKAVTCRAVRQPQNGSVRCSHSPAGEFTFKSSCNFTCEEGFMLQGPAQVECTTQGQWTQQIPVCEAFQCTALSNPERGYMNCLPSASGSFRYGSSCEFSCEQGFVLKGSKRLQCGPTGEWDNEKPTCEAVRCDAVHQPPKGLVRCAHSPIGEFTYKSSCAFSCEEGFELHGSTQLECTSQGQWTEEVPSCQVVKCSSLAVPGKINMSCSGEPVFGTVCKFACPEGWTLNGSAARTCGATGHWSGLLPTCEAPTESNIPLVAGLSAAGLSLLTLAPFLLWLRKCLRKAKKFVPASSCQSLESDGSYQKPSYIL
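Assay system: HUVEC, human umbilical vein endothelial cells / Amount: 3,000 HUVEC/well / Controls: TNF-alpha positive control, DMSO neutral control / Compound dosing: single concentration / Medium: EGM-2 over gelatin coat / Evaluation: percent E-selectin-positive cells / Signal: immunofluorescence imaging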
INS-1E GSIS act = GLuc luminescence reporter in INS-1E cells, primary screen for activators of glucose-dependent secretion of insulin; INS-1E GLuc reporter insulin secretion, 2-3 h; activation, % at 16.6 µM; 370,000 tested, 0.61% active; AID 743287;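 active means lowest replicate activation of at least 40%, so every replicate reaches that level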;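 further: 0% = median of neutral control wells and 100% = median of IBMX positive control wells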
DENV2 CPE = DENV2-induced cell death inhibition; DENV2-infected cells, cytopathic effect rescue, plate reader; CPE inhibition, % at 9.99 µM; 350,000 tested, 1.7% active; in the data active means CPE inhibition above about 20%, passing the limit was not always enough; inconclusive means no clear call, values can overlap the other calls; tested in BHK-21 cells;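 further: 0% = median of neutral control wells and 100% = median of positive control wells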
ERAP1 HTS inh = inhibitors of human ERAP1 aminopeptidase | inhibition, % at 10.7 µM | AID 652197 | Q9NZ08 | 340,000 tested, 0.15% active | recombinant ERAP1, Leu-AMC fluorescence, 60 min;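 active means mean replicate inhibition of at least 30%, or all replicates individually reaching that 30% level; inactive means mean below 30% and not every replicate reaching it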;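 further: 0% = neutral control wells and 100% = L-leucinethiol positive control wells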
CFTR F508del cor = correctors of CFTR F508del function in bronchial epithelial cells. CFBE cells, YFP halide quenching; stimulated with forskolin plus potentiator P3; % fluorescence drop versus neutral controls. activity (quench increase), % at 7.58 µM. 350,000 tested, 0.36% active. AID 720511;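 active means mean added fluorescence quench of at least 8% versus neutral control, with both replicates also reaching 8%; inconclusive means only one of the mean or replicate conditions met; inactive means mean below 8% and not both replicates reaching 8%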;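 further: cells transiently co-express mutant CFTR-F508del with the halide-sensitive YFP; corrector assay measuring rescue of mutant channel to the surface after 24 h compound exposure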
miR-122 sensor = inhibitors of miR-122 in Huh7 cells | Huh7 miR-122 Renilla luciferase sensor, 48 h; neutral wells = 0, positive control = 100 | activation (reporter increase), % at 12.5 µM | 340,000 tested, 0.3% active;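 active means mean replicate activation score at least 90 and every replicate individually at or above 90; inconclusive means only one of the two criteria met; inactive means neither criterion met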;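 further: higher luciferase means less miR-122 activity so hits act as miR-122 inhibitors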
Active calls of the source: *; ! = not active in a repeat; [ ] = another dose, or the depositor's remark. Most compounds without a hit are left out; they make up all but 2.6% or so of the library.

For CCOc1cc(/C=C(\CC(=O)O)c2nc3ccccc3s2)ccc1OC the results were E-sel inducer 3, INS-1E GSIS act 51*, DENV2 CPE 12, ERAP1 HTS inh 3 and CFTR F508del cor -1.
For CCC(=O)Nc1ccc2c(c1)C(=O)N(C)C[C@@H](OC)[C@H](C)CN(Cc1ccccc1OC)[C@@H](C)CO2 the results were E-sel inducer 0, INS-1E GSIS act 9, DENV2 CPE 3, ERAP1 HTS inh 1 and miR-122 sensor 1[16.7 µM].
`C[C@@H]1CN([C@@H](C)CO)C(=O)Cc2cc(NC(=O)CCN3CCOCC3)ccc2O[C@H]1CN(C)Cc1ccc(-c2ccccc2)cc1` gave E-sel inducer 1, INS-1E GSIS act -15, DENV2 CPE 32*, ERAP1 HTS inh -5 and CFTR F508del cor -3.
Cc1noc(C)c1S(=O)(=O)N(C)C[C@@H]1OCCCC[C@@H](C)Oc2ccc(NS(=O)(=O)c3ccc(Cl)cc3)cc2C(=O)N([C@@H](C)CO)C[C@@H]1C was read as E-sel inducer -1, INS-1E GSIS act -3, DENV2 CPE -6, ERAP1 HTS inh -3, CFTR F508del cor 2 and miR-122 sensor 2[16.7 µM].
For Cc1noc(C)c1S(=O)(=O)Nc1ccc2c(c1)C(=O)N([C@@H](C)CO)C[C@H](C)[C@H](CN(C)S(=O)(=O)c1c(C)noc1C)OCCCC[C@@H](C)O2 the results were E-sel inducer 0, INS-1E GSIS act -2, DENV2 CPE 7, ERAP1 HTS inh 2, CFTR F508del cor -2 and miR-122 sensor 23[16.7 µM].
`CNC(=S)Nc1ccc(N2CCCC2)c(S(=O)(=O)Nc2ccc(OC)cc2)c1` gave E-sel inducer 1, INS-1E GSIS act 6, DENV2 CPE 0, ERAP1 HTS inh -2, CFTR F508del cor 0 and miR-122 sensor 109*.
`C[C@H]1CN([C@@H](C)CO)C(=O)c2cc(NC(=O)CCCN(C)C)ccc2O[C@H]1CN(C)C(=O)Nc1ccc2c(c1)OCO2` gave E-sel inducer 1, INS-1E GSIS act -4, DENV2 CPE 4, ERAP1 HTS inh 0, CFTR F508del cor -1 and miR-122 sensor -1[16.7 µM].
For COc1cccc(C#Cc2ccc([C@H]3[C@H](CO)N4C(=O)CN(C(=O)Cc5cccnc5)C[C@@H]34)cc2)c1 the results were E-sel inducer 0, INS-1E GSIS act -10, DENV2 CPE -3, ERAP1 HTS inh -2 and CFTR F508del cor 1.
Screening COC(=O)c1ccc2nc(-c3ccc(F)cc3)c(Cc3ccccc3OC)n2c1 returned E-sel inducer 0, INS-1E GSIS act 3, DENV2 CPE 50*, ERAP1 HTS inh -3 and CFTR F508del cor 2.
Cc1ccc(S(=O)(=O)N2CC[C@H]3[C@@H](CO)N(C)c4ccc(C#Cc5cccnc5)cc4[C@H]32)cc1 was read as E-sel inducer 0, INS-1E GSIS act 5, DENV2 CPE -12, CFTR F508del cor 1 and miR-122 sensor -8[16.7 µM].
Screening CCOC(=O)c1c(S(=O)(=O)NCCc2ccc(OC)c(OC)c2)c(C)n(C)c1C returned INS-1E GSIS act 51*, DENV2 CPE 5, ERAP1 HTS inh 1 and CFTR F508del cor 6.
For NNc1nc(-c2ccccc2)c2cc(Br)ccc2n1 the results were E-sel inducer -1, INS-1E GSIS act 49*, DENV2 CPE -3, ERAP1 HTS inh 2, CFTR F508del cor 3 and miR-122 sensor -9.
Screening COc1ccc2c3c(n(C)c2c1)[C@@H](CO)N(C(=O)C1CCCC1)CC31CN(C(=O)Nc2cccc(F)c2)C1 returned E-sel inducer 1, INS-1E GSIS act -32, DENV2 CPE 77*, ERAP1 HTS inh 1 and CFTR F508del cor -3.
For COc1ccccc1CC(Cc1nc2ccccc2[nH]1)c1nc2ccccc2[nH]1 (stereo not drawn) the results were E-sel inducer 176*, INS-1E GSIS act -6, DENV2 CPE -2, ERAP1 HTS inh 1 and CFTR F508del cor 5.
`CCOc1cccc(-c2cc(N3CCN(CCO)CC3)n3nccc3n2)c1` gave E-sel inducer 2, INS-1E GSIS act 9, DENV2 CPE -4, ERAP1 HTS inh 2, CFTR F508del cor 4 and miR-122 sensor 1.
Screening CN(C)C(=O)C[C@@H]1CC[C@@H](NC(=O)Nc2cccc(F)c2)[C@H](CO)O1 returned E-sel inducer 0, INS-1E GSIS act 7, DENV2 CPE -1, ERAP1 HTS inh -2 and CFTR F508del cor 0.
`CC1=C2[C@@H](c3ccccc3)OB(O)C[C@@H]2[C@@H]2C(=O)N(Cc3ccccc3)C(=O)[C@@H]2C1` gave DENV2 CPE -7, ERAP1 HTS inh 0 and CFTR F508del cor -1.
Screening COc1ccc(NC(=O)Nc2ccc3c(c2)CC(=O)N([C@H](C)CO)C[C@@H](C)[C@H](CN(C)S(=O)(=O)c2cn(C)cn2)O3)cc1 returned INS-1E GSIS act 0, DENV2 CPE 75*, ERAP1 HTS inh 2, CFTR F508del cor 0 and miR-122 sensor -5[16.7 µM].
CO[C@@H]1CN(C)C(=O)c2ccc(NC(=O)Nc3cccc(Cl)c3)cc2OC[C@H](C)N(C(=O)Nc2c(C)noc2C)C[C@@H]1C was read as E-sel inducer 0, INS-1E GSIS act -7, DENV2 CPE 1, ERAP1 HTS inh -1, CFTR F508del cor 0 and miR-122 sensor 8[16.7 µM].
For CCN(C(=O)COC(=O)/C=C/c1ccc(F)cc1)C1CCCCC1 the results were E-sel inducer 0, INS-1E GSIS act -23, DENV2 CPE -2, ERAP1 HTS inh 2, CFTR F508del cor 0 and miR-122 sensor -7.
Screening CC(C)NC(=O)N(C)C[C@H]1Oc2ccc(NC(=O)CCN3CCOCC3)cc2C(=O)N([C@H](C)CO)C[C@@H]1C returned E-sel inducer 43*, INS-1E GSIS act 28, DENV2 CPE -2, ERAP1 HTS inh -1, CFTR F508del cor 0 and miR-122 sensor 2[16.7 µM].
For COc1ccc2c3c(n(C)c2c1)[C@H](CO)N(S(=O)(=O)c1cn(C)cn1)CC31CCN(C)CC1 the results were E-sel inducer 0, INS-1E GSIS act 10, DENV2 CPE 32*, ERAP1 HTS inh 3 and CFTR F508del cor -1.
Screening COc1ccc(S(=O)(=O)Nc2cccc3c2O[C@@H](CN(C)C(=O)Nc2c(C)noc2C)[C@H](C)CN([C@@H](C)CO)C3=O)cc1 returned E-sel inducer -10, INS-1E GSIS act -14, DENV2 CPE 11, ERAP1 HTS inh 9, CFTR F508del cor -1 and miR-122 sensor -5[16.7 µM].
For Cc1ccc(-c2cccc(CN3CCN(C(C)C)C(CCO)C3)c2)o1 (stereo not drawn) the results were E-sel inducer 0, INS-1E GSIS act 0, DENV2 CPE 4, ERAP1 HTS inh 1 and CFTR F508del cor 11*.
Cc1cccc(OCC(=O)NNC(=O)c2ccc3nc[nH]c3c2)c1 was read as E-sel inducer 2, INS-1E GSIS act 9, DENV2 CPE 1, ERAP1 HTS inh 3, CFTR F508del cor 17* and miR-122 sensor 0.
`Cc1ccc(CCNC(=O)C2CCCN2S(=O)(=O)c2ccc3c(c2)CCC(=O)N3)cc1` (stereo not drawn) gave miR-122 sensor -3.
